Experimental data taken from paper PMC3390648 (The Journal of Biological Chemistry, 2012).
Blank lines part the entries; values can stand above or below the molecule they belong to. Ends that are not written are not given here.

Columns and labels:
human primase = target: T1, human primase (Homo sapiens, UniProt P49642+P49643); experiment: Fluorescence polarization; type: binding; conditions: 25 °C, 25 mM HEPES, pH 7.2, 250 mM KCl, 1 mM TCEP, 30 nM fluorescein-labeled peptide, mean of three independent experiments
T1 sequence (P49643 1-462): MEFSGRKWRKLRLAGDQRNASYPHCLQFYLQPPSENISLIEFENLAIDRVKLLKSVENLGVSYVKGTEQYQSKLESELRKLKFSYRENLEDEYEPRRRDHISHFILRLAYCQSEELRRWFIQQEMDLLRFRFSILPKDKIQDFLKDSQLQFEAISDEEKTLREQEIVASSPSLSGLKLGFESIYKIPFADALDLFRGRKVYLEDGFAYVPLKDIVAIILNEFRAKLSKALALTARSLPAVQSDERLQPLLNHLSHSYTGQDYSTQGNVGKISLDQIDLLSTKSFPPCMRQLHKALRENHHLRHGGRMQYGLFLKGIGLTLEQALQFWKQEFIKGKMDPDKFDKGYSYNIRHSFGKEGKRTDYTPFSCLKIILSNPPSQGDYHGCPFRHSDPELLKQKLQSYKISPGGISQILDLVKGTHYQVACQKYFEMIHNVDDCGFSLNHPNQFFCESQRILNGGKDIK
T1 sequence (P49642 1-420 K72A/M73A partner): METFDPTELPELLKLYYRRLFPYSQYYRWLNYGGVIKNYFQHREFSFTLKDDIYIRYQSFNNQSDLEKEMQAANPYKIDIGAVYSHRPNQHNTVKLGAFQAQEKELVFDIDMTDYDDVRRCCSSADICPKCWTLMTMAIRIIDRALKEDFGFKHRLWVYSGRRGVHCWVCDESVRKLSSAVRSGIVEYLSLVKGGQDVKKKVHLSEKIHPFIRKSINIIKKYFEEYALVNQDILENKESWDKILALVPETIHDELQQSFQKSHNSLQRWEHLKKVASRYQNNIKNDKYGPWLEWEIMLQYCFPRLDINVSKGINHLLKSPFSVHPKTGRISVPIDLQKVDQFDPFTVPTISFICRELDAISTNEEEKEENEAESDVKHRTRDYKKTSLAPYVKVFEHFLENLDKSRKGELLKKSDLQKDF
In short: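 Peptide was human pol α 1445–1462 (wild type or point mutant), synthesized with an N-terminal fluorescein. Human primase was His-Prim1(1–420; K72A/M73A) with Prim2(1–462), made in E. coli and purified by Co-NTA, heparin, TEV cleavage and gel filtration. Serial protein dilutions were read at λex 485/λem 520 nm, 200 flashes per well. Gain was set against fluorescein (35 mP). Curves were fitted by Monte Carlo fitting.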

yeast primase [1] = experiment: GST pulldown with yeast primase; type: binding; conditions: mutation to alanine of Phe1463
In short: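 GST-Pol1 1453–1468, wild type or single alanine mutants, was expressed in E. coli BL21(DE3). An excess was bound to glutathione-Sepharose and washed in 25 mM HEPES pH 7.0, 250 mM KCl, 1% BSA, 0.1% NP-40, 1 mM TCEP. Beads were incubated with 20 μM yeast primase (Pri1(1–409)/Pri2(49–513)) for 2 h at 4 °C, then washed, ending with a BSA-free wash. Bound protein was read by SDS-PAGE with Coomassie staining.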

yeast primase [2] = experiment: Binding of pol1 C-terminal peptide to yeast primase; conditions: qualitative statement of abstract; method not given
Pol12 = experiment: Immunoprecipitation and immunoblotting, Pol12; type: cell-based, Saccharomyces cerevisiae; conditions: diploid yeast, anti-HA beads, native cell extracts, immunoblotting
Pri1-Pri2 primase = experiment: Analytical gel filtration, assembly with primase; type: binding, yeast; conditions: Superdex 200 10/300 GL, 14 μM complex, 25 mM HEPES, pH 7.2, 250 mM KCl, 5% glycerol, 0.5 mM TCEP; equimolar, 4 °C, 30 min
In short: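 Yeast primase Pri1(1–409)/His-Pri2(49–513) or the ΔCTD form Pri2(49–335), and Pol1 CTD(1263–1468)/His-Pol12(246–705), were expressed in E. coli Rosetta2(DE3). They were purified by Co-NTA, heparin, TEV tag cleavage and gel filtration. Equimolar partners were mixed for 30 min at 4 °C, and 100 μl was injected at 0.5 ml/min. Fractions were read by SDS-PAGE with Coomassie staining.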

Molecule: F1455A (GYSEVNLSKLAAGCAVKS; also: fluorescein label, position not given here)
level of binding (human primase): did not display a measurable level of binding

Molecule: F1463A (GRRYVDMTSIADFMLN; also: GST fusion, N-terminal)
interaction with primase (abstract summary, in vitro) (yeast primase [1]): abrogates the interaction with the primase

binding to primase (yeast primase [2]): binds primase with high affinity
Molecule: GRRYVDMTSIFDFMLN [pol1 peptide]

B1: Pol1: wild-type catalytic subunit of yeast pol α (protein)
chain: MSSKSEKLEKLRKLQAARNGTSIDDYEGDESDGDRIYDEIDEKEYRARKRQELLHDDFVVDDDGVGYVDRGVEEDWREVDNSSSDEDTGNLASKDSKRKKNIKREKDHQITDMLRTQHSKSTLLAHAKKSQKKSIPIDNFDDILGEFESGEVEKPNILLPSKLRENLNSSPTSEFKSSIKRVNGNDESSHDAGISKKVKIDPDSSTDKYLEIESSPLKLQSRKLRYANDVQDLLDDVENSPVVATKRQNVLQDTLLANPPSAQSLADEEDDEDSDEDIILKRRTMRSVTTTRRVNIDSRSNPSTSPFVTAPGTPIGIKGLTPSKSLQSNTDVATLAVNVKKEDVVDPETDTFQMFWLDYCEVNNTLILFGKVKLKDDNCVSAMVQINGLCRELFFLPREGKTPTDIHEEIIPLLMDKYGLDNIRAKPQKMKYSFELPDIPSESDYLKVLLPYQTPKSSRDTIPSDLSSDTFYHVFGGNSNIFESFVIQNRIMGPCWLDIKGADFNSIRNASHCAVEVSVDKPQNITPTTTKTMPNLRCLSLSIQTLMNPKENKQEIVSITLSAYRNISLDSPIPENIKPDDLCTLVRPPQSTSFPLGLAALAKQKLPGRVRLFNNEKAMLSCFCAMLKVEDPDVIIGHRLQNVYLDVLAHRMHDLNIPTFSSIGRRLRRTWPEKFGRGNSNMNHFFISDICSGRLICDIANEMGQSLTPKCQSWDLSEMYQVTCEKEHKPLDIDYQNPQYQNDVNSMTMALQENITNCMISAEVSYRIQLLTLTKQLTNLAGNAWAQTLGGTRAGRNEYILLHEFSRNGFIVPDKEGNRSRAQKQRQNEENADAPVNSKKAKYQGGLVFEPEKGLHKNYVLVMDFNSLYPSIIQEFNICFTTVDRNKEDIDELPSVPPSEVDQGVLPRLLANLVDRRREVKKVMKTETDPHKRVQCDIRQQALKLTANSMYGCLGYVNSRFYAKPLAMLVTNKGREILMNTRQLAESMNLLVVYGDTDSVMIDTGCDNYADAIKIGLGFKRLVNERYRLLEIDIDNVFKKLLLHAKKKYAALTVNLDKNGNGTTVLEVKGLDMKRREFCPLSRDVSIHVLNTILSDKDPEEALQEVYDYLEDIRIKVETNNIRIDKYKINMKLSKDPKAYPGGKNMPAVQVALRMRKAGRVVKAGSVITFVITKQDEIDNAADTPALSVAERAHALNEVMIKSNNLIPDPQYYLEKQIFAPVERLLERIDSFNVVRLSEALGLDSKKYFRREGGNNNGEDINNLQPLETTITDVERFKDTVTLELSCPSCDKRFPFGGIVSSNYYRVSYNGLQCKHCEQLFTPLQLTSQIEHSIRAHISLYYAGWLQCDDSTCGIVTRQVSVFGKRCLNDGCTGVMRYKYSDKQLYNQLLYFDSLFDCEKNKKQELKPIYLPDDLDYPKEQLTESSIKALTEQNRELMETGRSVVQKYLNDCGRRYVDMTSIFDFMLN
modifications: left off: 6HA, end not stated, kept
association with Pol12 (Pol12): all associated equally well with Pol12

complex formation with primase (Pri1-Pri2 primase): eluted as a single peak
B2: CTD-Pol12: yeast Pol1 (1263–1468) with His-tagged Pol12 (246–705) (protein)
chain 1: NLQPLETTITDVERFKDTVTLELSCPSCDKRFPFGGIVSSNYYRVSYNGLQCKHCEQLFTPLQLTSQIEHSIRAHISLYYAGWLQCDDSTCGIVTRQVSVFGKRCLNDGCTGVMRYKYSDKQLYNQLLYFDSLFDCEKNKKQELKPIYLPDDLDYPKEQLTESSIKALTEQNRELMETGRSVVQKYLNDCGRRYVDMTSIFDFMLN
chain 2: KFRTMRQNLQEASDVLDDQIESFTKIIQNHYKLSPNDFADPTIQSQSEIYAVGRIVPDSPTYDKFLNPESLSLETSRMGGVGRRVRLDLSQVNELSFFLGQIVAFKGKNANGDYFTVNSILPLPYPNSPVSTSQELQEFQANLEGSSLKVIVTCGPYFANDNFSLELLQEFIDSINNEVKPHVLIMFGPFIDITHPLIASGKLPNFPQFKTQPKTLDELFLKLFTPILKTISPHIQTVLIPSTKDAISNHAAYPQASLIRKALQLPKRNFKCMANPSSFQINEIYFGCSNVDTFKDLKEVIKGGTTSSRYRLDRVSEHILQQRRYYPIFPGSIRTRIKPKDVSTKKETNDMESKEEKVYEHISGADLDVSYLGLTEFVGGFSPDIMIIPSELQHFARVVQNVVVINPGRFIRATGNRGSYAQITVQCPDLEDGKLTLVEGEEPVYLHNVWKRARVDLIAS
modifications: left off: His tag, end not stated, cleaved
